Source: ChEMBL document CHEMBL2016441, “Discovery and structural development of small molecules that enhance transport activity of bile salt export pump mutant associated with progressive familial intrahepatic cholestasis type 2” (Bioorg Med Chem, 2012)

Tests used:
Bile salt export pump [1] = molecular target: T1, Bile salt export pump (Homo sapiens, UniProt O95342, E297G); assay: Restoration of human BSEP E297G mutant trafficking to cell membrane in MDCK2 cells co-expressing NTCP assessed as accumulation of [3H]taurocholate at 100 uM preincubated for 24 hrs prior incubation with [3H]taurocholate measured after 2 hrs by liquid scintillation counting; assay type: cell membranes; conditions: mdck2, 2 h
T1 sequence (O95342 whole entry E297G): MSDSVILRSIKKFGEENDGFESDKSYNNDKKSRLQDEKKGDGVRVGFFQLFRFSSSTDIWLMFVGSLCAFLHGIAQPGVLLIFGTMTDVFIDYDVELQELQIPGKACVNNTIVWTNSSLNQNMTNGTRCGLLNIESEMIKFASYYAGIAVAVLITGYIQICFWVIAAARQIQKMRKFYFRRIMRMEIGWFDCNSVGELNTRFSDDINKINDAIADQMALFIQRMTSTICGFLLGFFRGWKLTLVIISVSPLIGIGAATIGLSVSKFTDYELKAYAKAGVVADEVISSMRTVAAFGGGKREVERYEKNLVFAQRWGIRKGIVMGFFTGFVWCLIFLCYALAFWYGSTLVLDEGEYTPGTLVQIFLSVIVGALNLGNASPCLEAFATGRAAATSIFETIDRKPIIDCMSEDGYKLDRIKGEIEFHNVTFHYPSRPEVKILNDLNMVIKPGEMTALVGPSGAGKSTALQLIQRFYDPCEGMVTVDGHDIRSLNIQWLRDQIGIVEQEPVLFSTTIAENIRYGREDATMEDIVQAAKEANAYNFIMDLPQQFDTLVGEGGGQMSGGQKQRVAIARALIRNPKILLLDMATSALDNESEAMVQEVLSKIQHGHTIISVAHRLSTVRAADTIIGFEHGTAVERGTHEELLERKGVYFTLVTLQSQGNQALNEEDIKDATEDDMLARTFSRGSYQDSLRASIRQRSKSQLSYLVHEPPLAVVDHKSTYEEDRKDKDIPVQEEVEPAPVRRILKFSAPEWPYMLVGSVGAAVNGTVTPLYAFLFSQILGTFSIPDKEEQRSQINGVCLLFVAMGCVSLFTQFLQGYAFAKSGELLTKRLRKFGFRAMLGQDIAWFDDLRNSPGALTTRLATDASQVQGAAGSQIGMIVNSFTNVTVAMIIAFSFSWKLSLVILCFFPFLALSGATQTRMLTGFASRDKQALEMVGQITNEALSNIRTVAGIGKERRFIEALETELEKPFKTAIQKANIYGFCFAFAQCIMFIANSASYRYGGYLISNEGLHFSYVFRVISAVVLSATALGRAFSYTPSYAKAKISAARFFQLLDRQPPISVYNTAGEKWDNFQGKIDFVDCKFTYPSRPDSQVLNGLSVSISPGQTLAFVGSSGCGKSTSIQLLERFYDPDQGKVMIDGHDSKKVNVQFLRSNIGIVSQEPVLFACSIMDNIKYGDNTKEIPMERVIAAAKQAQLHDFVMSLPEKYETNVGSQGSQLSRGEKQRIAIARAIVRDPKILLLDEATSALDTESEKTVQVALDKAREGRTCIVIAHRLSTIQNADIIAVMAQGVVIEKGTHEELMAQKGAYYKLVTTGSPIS

Bile salt export pump [2] = molecular target: T1, Bile salt export pump; assay: Restoration of human BSEP E297G mutant trafficking to cell membrane in MDCK2 cells co-expressing NTCP assessed as accumulation of [3H]taurocholate at 10 uM preincubated for 24 hrs prior incubation with [3H]taurocholate measured after 2 hrs by liquid scintillation counting; assay type: cell membranes; conditions: mdck2, 2 h
In short: (§1)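 Human WT or E297G BSEP delivered by recombinant adenovirus (50 MOI) into MDCK II cells on 24-well plates, 1 day after seeding. GFP adenovirus serves as control. Compounds added 24 h post-infection for 24 h. Cells washed with Krebs–Henseleit buffer pH 7.4, then incubated with [3H]TC for 2 h and washed with ice-cold buffer. Lysed in 2 N HCl, neutralized with NaOH, counted by scintillation. Read-out is the BSEP/GFP accumulation ratio.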

Bile salt export pump [3] = molecular target: T1, Bile salt export pump; assay: Restoration of human BSEP E297G mutant trafficking to cell membrane in MDCK2 cells co-expressing NTCP assessed as decrease in [3H]taurocholate accumulation preincubated for 24 hrs prior incubation with [3H]taurocholate measured after 2 hrs by liquid scintillation counting; assay type: cell membranes; conditions: mdck2, 2 h; in short: as §1
Bile salt export pump [4] = molecular target: T1, Bile salt export pump; assay: (§2) Restoration of human BSEP E297G mutant trafficking to cell membrane in MDCK2 cells co-expressing NTCP assessed as increase in [3H]taurocholate transport measuring apparent efflux clearance across the apical membrane at 10 uM preincubated for 24 hrs prior incubation with [3H]taurocholate measured after 2 hrs by transcellular transport assay relative to control; assay type: cell-based; conditions: mdck2, 2 h
In short: (§3)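 MDCK II cells grown 2 days on Transwell inserts, then infected with E297G BSEP or GFP adenovirus (50 MOI). Compounds added 24 h later for 24 h. [3H]TC added basally. PS_apical is the steady-state transcellular rate over 2 h divided by the cellular [3H]TC concentration at 2 h. Mean ± SE of triplicates.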

Bile salt export pump [5] = molecular target: Bile salt export pump (Homo sapiens, UniProt O95342); assay: Restoration of wild type human BSEP trafficking to cell membrane in MDCK2 cells co-expressing NTCP assessed as decrease in [3H]taurocholate accumulation at 10 to 100 uM preincubated for 24 hrs prior incubation with [3H]taurocholate measured after 2 hrs by liquid scintillation counting; assay type: cell membranes; conditions: mdck2, 2 h; in short: as §1
Sequence of Bile salt export pump (Homo sapiens, UniProt O95342) (O95342 whole entry): as the sequence (O95342 whole entry E297G) above, with G297E counted along it

Bile salt export pump [6] = molecular target: T1, Bile salt export pump; assay: as §2, with “1 mM” for “10 uM”; assay type: cell-based; conditions: mdck2, 2 h, 1000 µM; in short: as §3

Compound | Activity (Bile salt export pump [2]) | also measured
C[C@H](CCC(=O)O)[C@H]1CC[C@H]2[C@@H]3[C@H](O)C[C@@H]4C[C@H](O)CC[C@]4(C)[C@H]3CC[C@]12C [CHENODIOL] | 50% | Activity (Bile salt export pump [1]): 46%
C[C@H](CCC(=O)O)[C@H]1CC[C@H]2[C@@H]3[C@@H](O)C[C@@H]4C[C@H](O)CC[C@]4(C)[C@H]3CC[C@]12C [URSODIOL] | 76% | Activity (Bile salt export pump [1]): 43%
CC(C)c1onc(-c2c(Cl)cccc2Cl)c1COc1ccc(C(=O)N(Cc2ccccc2)c2cccc(C(=O)O)c2)cc1 | 85% | 
CC(C)c1onc(-c2c(Cl)cccc2Cl)c1COc1ccc(C(=O)N(Cc2ccccc2)c2cccc(C(=O)O)c2)c(Cl)c1 | 31% | Activity (Bile salt export pump [3]): Dose-dependent effect; fold change (FC) (Bile salt export pump [4]): 7
C[C@H](CCC(=O)NCC(=O)O)[C@H]1CC[C@H]2[C@@H]3[C@H](O)C[C@@H]4C[C@H](O)CC[C@]4(C)[C@H]3C[C@H](O)[C@]12C [GLYCOCHOLIC ACID] |  | Activity (Bile salt export pump [1]): 108%
COC(=O)c1cccc(N(Cc2ccccc2)C(=O)c2ccc(OCc3c(-c4c(Cl)cccc4Cl)noc3C(C)C)cc2Cl)c1 | 93% | 
CC(C)c1onc(-c2c(Cl)cccc2Cl)c1COc1ccc(C(=O)N(c2cccc(C(=O)O)c2)c2cccc3ccccc23)c(Cl)c1 | 59% | 
CC(C)c1onc(-c2c(Cl)cccc2Cl)c1COc1ccc(C(=O)N(CCc2ccccc2)c2cccc(C(=O)O)c2)c(Cl)c1 | 53% | 
CC(C)c1onc(-c2c(Cl)cccc2Cl)c1COc1ccc(C(=O)N(Cc2ccccc2)c2ccccc2C(=O)O)c(Cl)c1 | 80% | 
CC(C)c1onc(-c2c(Cl)cccc2Cl)c1COc1ccc(C(=O)Nc2cccc(C(=O)O)c2)c(Cl)c1 | 111% | 
CC(C)c1onc(-c2ccccc2)c1COc1ccc(C(=O)N(Cc2ccccc2)c2cccc(C(=O)O)c2)c(Cl)c1 | 64% | 
CCCCN(C(=O)c1ccc(OCc2c(-c3c(Cl)cccc3Cl)noc2C(C)C)cc1Cl)c1cccc(C(=O)O)c1 | 49% | 
CC(C)c1onc(-c2c(Cl)cccc2Cl)c1COc1ccc(C(=O)N(c2cccc(C(=O)O)c2)c2ccc3ccccc3c2)c(Cl)c1 | 70% | 
C[C@H](CCC(=O)O)[C@H]1CC[C@H]2[C@@H]3[C@H](O)C[C@@H]4C[C@H](O)CC[C@]4(C)[C@H]3C[C@H](O)[C@]12C [CHOLIC ACID] | 73% | Activity (Bile salt export pump [5]): Active; Activity (Bile salt export pump [1]): 40%
Cc1cccc(C)c1-c1noc(C(C)C)c1COc1ccc(C(=O)N(Cc2ccccc2)c2cccc(C(=O)O)c2)c(Cl)c1 | 93% | 
O=C(O)CCCc1ccccc1 |  | fold change (FC) (Bile salt export pump [6]): 3
CC(C)c1onc(-c2c(Cl)cccc2Cl)c1COc1ccc(/C=C/c2cccc(C(=O)O)c2)c(Cl)c1 | 33% | Activity (Bile salt export pump [3]): Dose-dependent effect
CC(C)c1onc(-c2c(Cl)cccc2Cl)c1COc1ccc(C(=O)N(C)c2cccc(C(=O)O)c2)c(Cl)c1 | 66% | 
CC(C)c1onc(-c2c(Cl)cccc2Cl)c1COc1ccc(C(=O)N(Cc2ccccc2)c2ccc(C(=O)O)cc2)c(Cl)c1 | 35% | 
C[C@H](CCC(=O)O)[C@H]1CC[C@H]2[C@@H]3CC[C@@H]4C[C@H](O)CC[C@]4(C)[C@H]3C[C@H](O)[C@]12C [DEOXYCHOLIC ACID] |  | Activity (Bile salt export pump [1]): 65%
